{"source": "paper PMC2767302", "about": "(Circulation, 2008)", "key": {"[1]": {"conditions": "native BNP; quoted in the discussion, no reference given; cited from earlier work"}, "[2]": {"test_system": "plasma cGMP", "format": "in vivo, dog", "conditions": "oral 350 μg/kg; normal conscious dogs; n=6", "summary_of_the_method": "(§1)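 Adult male mongrel dogs (15-20 kg) with a femoral arterial port were fed 100 mEq/day sodium for 5 days, with water ad lib and sling acclimation. On the study day they were fasted and kept 30 min in a sling while conscious. Randomized single oral 350 μg/kg dose (conjugate n=5; unconjugated peptide n=6; vehicle n=6). MAP and blood were taken at baseline and 10–240 min. Plasma hBNP and cGMP were measured by radioimmunoassay. Mean ± SEM; repeated-measures ANOVA with Bonferroni.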"}, "[3]": {"test_system": "normal conscious dogs", "assay": "Mean arterial pressure after acute oral administration in normal conscious dogs", "format": "in vivo, dog", "conditions": "oral 350 μg/kg, n=6, up to 240 min", "summary_of_the_method": "as §1"}}}
{"substance": "native hBNP: native human B-type natriuretic peptide, 32 amino acid mature form", "values": [{"measurement": "Half life", "setting": "[1]", "value": "approximately 20 minutes"}, {"measurement": "Plasma cGMP response (in words)", "setting": "[2]", "value": "not statistically different from baseline levels"}, {"measurement": "MAP response throughout the study (in words)", "setting": "[3]", "value": "did not change"}]}
